The values that follow come from ChEMBL document CHEMBL4842317, “Discovery of novel 3-hydroxyandrosta-5,7-Diene-17-Carboxylic acid derivatives as anti-inflammatory bowel diseases (IBD) agents” (Eur J Med Chem, 2021).

pIC50: −log10 of the molar value. Activity calls are given as the source filed them. The rule behind the calls is not given here.

Experiment [1] relates to RAW264.7. Nature of the experiment: Antiinflammatory activity against mouse RAW264.7 cells assessed as inhibition of LPS-induced NO production at 20 uM after 24 hrs by Griess assay. It counts as functional. Put shortly: (§1)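 RAW 264.7 cells (1 × 10^5 cells/mL) are cultured 24 h, stimulated with LPS (100 ng/mL final), and treated with compounds from 100 μM downward for 24 h in DMEM with 10% FBS. Medium nitrite is measured by Griess reaction (sulfanilamide, naphthylethylenediamine, phosphoric acid, 10 min, room temperature, dark). Mean + SD from three independent experiments.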

For experiment [2], the system named is RAW264.7. Nature of the experiment: Antiinflammatory activity against mouse RAW264.7 cells assessed as decrease in LPS-induced TNF-alpha mRNA expression at 20 uM in presence of LPS by qRT-PCR analysis. It counts as functional, cell-based. Put shortly:
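RAW 264.7 cells are grown 12 h in six-well plates, then exposed to LPS (100 ng/ml) plus compound for 8 h. Reverse transcription is followed by SYBR Green qPCR with GAPDH as internal control. Relative expression is calculated by 2^-ΔΔCT versus the untreated control. Mean + SD from three independent experiments.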
For orientation: Quantitative PCR measures a nucleic acid by following its amplification.

Experiment [3] relates to RAW264.7. The experiment can be described thus: Antiinflammatory activity against mouse RAW264.7 cells assessed as inhibition of LPS-induced NO production measured after 24 hrs by Griess assay. It counts as functional, cell-based. The settings on record: RAW264.7, 24 h. Put shortly: as §1
(In general: Griess reagent forms a coloured azo dye with nitrite.)

For experiment [4], the system named is Mus musculus. The experiment can be described thus: Antiinflammatory activity against DSS-induced colitis C57BL/6 mouse model assessed as reduction in scores of stool consistency and bleeding at 20 mg/kg, ip administered for 7 days by immunohistochemistry analysis. It counts as functional, organism-based. Particulars: time 7.0 day.
In experiment [5] the test system is Mus musculus. Nature of the experiment: Antiinflammatory activity against DSS-induced colitis C57BL/6 mouse model assessed as dispersed CD86-positive cells in colon at 20 mg/kg, ip administered for 7 days by hematoxylin and eosin staining based microscopic analysis. It counts as functional, organism-based. Particulars: time 7.0 day. In outline:
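DSS colitis (3.5% DSS, male C57BL/6 mice, n=5 per group) with 7-day intraperitoneal dosing in saline/castor oil/ethanol/DMSO vehicle. Colons are fixed in formalin, paraffin-embedded and stained with H&E (viewed at 200X). Separately, sections undergo CD86 immunohistochemistry (citrate antigen retrieval, 3% H2O2 block, 1:200 primary and HRP secondary, hematoxylin counterstain) viewed at 400X.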

For orientation: inhibition means the percentage by which the read-out fell short of the control. By pIC50 is commonly meant −log10 of the IC50, conventionally taken in molar units. For the compound `C[C@@H]1C[C@H]2[C@@H]3CCC4=CC(=O)C=C[C@]4(C)[C@@]3(F)[C@@H](O)C[C@]2(C)[C@@]1(O)C(=O)CO` [DEXAMETHASONE], the inhibition at 20 µM in experiment [1] was 93.6%. Besides, the outcome in experiment [2], in experiment [4] and in experiment [5] was Active. Moreover, the pIC50 in experiment [3] is 4.83.
